In ChEMBL document CHEMBL1165853, “Hybrids of 3alpha-methoxyserrat-14-en-21beta-ol (PJ-1) and 3beta-methoxyserrat-14-en-21beta-ol (PJ-2) and various anti-oxidants as cancer chemopreventive agents” (Eur J Med Chem, 2010):
The source made the active and inactive calls. The calls are words filed in the database; no cut-off is given here.

How the values were obtained:
[1] = Inhibition of TPA-induced EBV-early antigen activation in human Raji cells assessed as EA activation after 48 hrs; format: cell-based, human gammaherpesvirus 4
Outline: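 Raji cells (EBV genome-carrying, virus non-producer Burkitt's lymphoma line; RPMI-1640 with 10% FBS) were seeded at 1×10⁶/mL and held 48 h at 37 °C with n-butyric acid (4 mmol), TPA (32 pmol) and test agent at 1000, 500, 100 or 10 mol ratio/32 pmol TPA. EA-positive cells were scored by indirect immunofluorescence with NPC patient serum, counting ≥500 cells, in triplicate. Results are expressed relative to the butyrate+TPA control (100%), and IC50 is given as mol ratio/32 pmol TPA.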

[2] = Cytotoxicity against human Raji cells assessed as cell viability at 1000 molar ratio by trypan blue staining method; format: cell-based; conditions: read-out: Activity
Outline: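 Viability was measured by trypan blue staining of Raji cells after the 48 h, 37 °C EBV-EA induction run (n-butyric acid 4 mmol plus TPA 32 pmol), with compound at 1000 mol ratio/32 pmol TPA.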

Mus musculus [3] = assay: Inhibition of DMBA-induced/TPA-promoted carcinogenesis in ICR mouse assessed as reduction of mouse bearing papillomas at 85 nmol administered 1 hr before TPA treatment measured after 10 to 15 weeks; format: functional
Outline: (§1)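 In the two-stage mouse skin carcinogenesis model, DMBA was the initiator and TPA the promoter, and test agent was given at 85 nmol alongside DMBA/TPA. Papilloma-bearing mice (%), papillomas per mouse, and tumor length and width were followed through week 20 against a DMBA/TPA-only group.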

Mus musculus [4] = assay: Inhibition of DMBA-induced/TPA-promoted carcinogenesis in ICR mouse assessed as reduction of mouse bearing papillomas at 85 nmol administered 1 hr before TPA treatment measured after 20 weeks; format: functional; outline: as §1
Mus musculus [5] = assay: Inhibition of DMBA-induced/TPA-promoted carcinogenesis in ICR mouse assessed as reduction of mouse bearing papillomas number at 85 nmol administered 1 hr before TPA treatment measured after 20 weeks; format: functional; outline: as §1
Mus musculus [6] = assay: Inhibition of DMBA-induced/TPA-promoted carcinogenesis in ICR mouse assessed as reduction of mouse bearing papillomas length at 85 nmol administered 1 hr before TPA treatment measured after 20 weeks; format: functional; outline: as §1
Mus musculus [7] = assay: Inhibition of DMBA-induced/TPA-promoted carcinogenesis in ICR mouse assessed as reduction of mouse bearing papillomas width at 85 nmol administered 1 hr before TPA treatment measured after 20 weeks; format: functional; outline: as §1
Mus musculus [8] = species: Mus musculus; assay: Toxicity in ICR mouse assessed as change in body weight; format: organism-based; conditions: in vivo
Mus musculus [9] = species: Mus musculus; assay: Toxicity in ICR mouse assessed as lesional damage; format: organism-based; conditions: in vivo
Mus musculus [10] = species: Mus musculus; assay: Toxicity in ICR mouse assessed as inflammation; format: organism-based; conditions: in vivo

IC50 [1] [molar ratio]	SMILES	viability at 1000 molar ratio [2] [%]	also measured
371	CO[C@H]1CC[C@@]2(C)[C@@H](CC[C@@]3(C)CC4=CC[C@H]5C(C)(C)[C@H](OC(=O)CCC(=O)Oc6coc(CO)cc6=O)CC[C@]5(C)[C@H]4CC[C@@H]32)C1(C)C	70	–
350	CO[C@@H]1CC[C@@]2(C)[C@@H](CC[C@@]3(C)CC4=CC[C@H]5C(C)(C)[C@H](OC(=O)CCC(=O)Oc6ccc(-c7oc8cc(O)cc(O)c8c(=O)c7O)cc6O)CC[C@]5(C)[C@H]4CC[C@@H]32)C1(C)C	60	inhibition (INH) (Mus musculus [3]): 26.6%; inhibition (INH) (Mus musculus [4]): 73.3%; inhibition (Mus musculus [5]): Active; Activity (Mus musculus [6]): 28 mm; Activity (Mus musculus [7]): 25 mm; Activity (Mus musculus [8]): Non-toxic; Activity (Mus musculus [9]): Non-toxic; Activity (Mus musculus [10]): Non-toxic
370	CO[C@@H]1CC[C@@]2(C)[C@@H](CC[C@@]3(C)CC4=CC[C@H]5C(C)(C)[C@H](OC(=O)CCC(=O)Oc6coc(CO)cc6=O)CC[C@]5(C)[C@H]4CC[C@@H]32)C1(C)C	70	–
470	CO[C@H]1CC[C@@]2(C)[C@@H](CC[C@@]3(C)CC4=CC[C@H]5C(C)(C)[C@H](OC(N)=O)CC[C@]5(C)[C@H]4CC[C@@H]32)C1(C)C	60	–
468	CO[C@H]1CC[C@@]2(C)[C@@H](CC[C@@]3(C)CC4=CC[C@H]5C(C)(C)[C@H](OC(=O)Nc6ccccc6Cl)CC[C@]5(C)[C@H]4CC[C@@H]32)C1(C)C	50	–
473	CO[C@H]1CC[C@@]2(C)[C@@H](CC[C@@]3(C)CC4=CC[C@H]5C(C)(C)[C@H](OC(=O)CCl)CC[C@]5(C)[C@H]4CC[C@@H]32)C1(C)C	60	–
461	CO[C@H]1CC[C@@]2(C)[C@@H](CC[C@@]3(C)CC4=CC[C@H]5C(C)(C)[C@H](OC(=O)NS(=O)(=O)c6ccc(C)cc6)CC[C@]5(C)[C@H]4CC[C@@H]32)C1(C)C	60	–
460	CO[C@H]1CC[C@@]2(C)[C@@H](CC[C@@]3(C)CC4=CC[C@H]5C(C)(C)[C@H](OC(=S)Nc6ccccc6)CC[C@]5(C)[C@H]4CC[C@@H]32)C1(C)C	60	–
330	CO[C@H]1CC[C@@]2(C)[C@@H](CC[C@@]3(C)CC4=CC[C@H]5C(C)(C)[C@H](OC(=O)CCC(=O)Oc6ccc(-c7oc8cc(O)cc(O)c8c(=O)c7O)cc6O)CC[C@]5(C)[C@H]4CC[C@@H]32)C1(C)C	60	inhibition (INH) (Mus musculus [3]): 20%; inhibition (INH) (Mus musculus [4]): 86.6%; papillomas per mouse (Mus musculus [5]): 4.7 papillomas/mouse; Activity (Mus musculus [6]): 26 mm; Activity (Mus musculus [7]): 24 mm; Activity (Mus musculus [8]): Non-toxic; Activity (Mus musculus [9]): Non-toxic; Activity (Mus musculus [10]): Non-toxic
459	CO[C@H]1CC[C@@]2(C)[C@@H](CC[C@@]3(C)CC4=CC[C@H]5C(C)(C)[C@H](OC(=O)Nc6ccccc6)CC[C@]5(C)[C@H]4CC[C@@H]32)C1(C)C	60	–

Second part, the molecule before the results:

SMILES	IC50 [1] [molar ratio]	viability at 1000 molar ratio [2] [%]	also measured
COc1cc(/C=C/C(O)=C/C(O)/C=C/c2ccc(OC(=O)CC(=O)O[C@@H]3CC[C@]4(C)[C@H]5CC[C@H]6[C@@](C)(CC[C@H]7C(C)(C)[C@H](OC)CC[C@@]76C)CC5=CC[C@H]4C3(C)C)c(OC)c2)ccc1OC(=O)CC(=O)O[C@@H]1CC[C@]2(C)[C@H]3CC[C@H]4[C@@](C)(CC[C@H]5C(C)(C)[C@H](OC)CC[C@@]54C)CC3=CC[C@H]2C1(C)C (stereo partly drawn)	335	60	–
COc1cc(/C=C/C(O)=C/C(O)/C=C/c2ccc(OC(=O)CCC(=O)O[C@@H]3CC[C@]4(C)[C@H]5CC[C@H]6[C@@](C)(CC[C@H]7C(C)(C)[C@@H](OC)CC[C@@]76C)CC5=CC[C@H]4C3(C)C)c(OC)c2)ccc1OC(=O)CCC(=O)O[C@@H]1CC[C@]2(C)[C@H]3CC[C@H]4[C@@](C)(CC[C@H]5C(C)(C)[C@@H](OC)CC[C@@]54C)CC3=CC[C@H]2C1(C)C (stereo partly drawn)	395	60	–
COc1cc(/C=C/C(O)/C=C(O)/C=C/c2ccc(OC(=O)CCC(=O)O[C@@H]3CC[C@]4(C)[C@H]5CC[C@H]6[C@@](C)(CC[C@H]7C(C)(C)[C@H](OC)CC[C@@]76C)CC5=CC[C@H]4C3(C)C)c(OC)c2)ccc1O (stereo partly drawn)	393	60	–
COc1cc(/C=C/C(=O)CC(O)/C=C/c2ccc(OC(=O)CC(=O)O[C@@H]3CC[C@]4(C)[C@H]5CC[C@H]6[C@@](C)(CC[C@H]7C(C)(C)[C@@H](OC)CC[C@@]76C)CC5=CC[C@H]4C3(C)C)c(OC)c2)ccc1OC(=O)CC(=O)O[C@@H]1CC[C@]2(C)[C@H]3CC[C@H]4[C@@](C)(CC[C@H]5C(C)(C)[C@@H](OC)CC[C@@]54C)CC3=CC[C@H]2C1(C)C (stereo partly drawn)	338	60	–
COc1cc(/C=C/C(O)/C=C(O)/C=C/c2ccc(OC(=O)CC(=O)O[C@@H]3CC[C@]4(C)[C@H]5CC[C@H]6[C@@](C)(CC[C@H]7C(C)(C)[C@H](OC)CC[C@@]76C)CC5=CC[C@H]4C3(C)C)c(OC)c2)ccc1O (stereo partly drawn)	354	60	–
COc1cc(/C=C/C(O)/C=C(O)/C=C/c2ccc(OC(=O)CCC(=O)O[C@@H]3CC[C@]4(C)[C@H]5CC[C@H]6[C@@](C)(CC[C@H]7C(C)(C)[C@@H](OC)CC[C@@]76C)CC5=CC[C@H]4C3(C)C)c(OC)c2)ccc1O (stereo partly drawn)	460	60	–
COc1cc(/C=C/C(O)=C/C(O)/C=C/c2ccc(OC(=O)CCC(=O)O[C@@H]3CC[C@]4(C)[C@H]5CC[C@H]6[C@@](C)(CC[C@H]7C(C)(C)[C@H](OC)CC[C@@]76C)CC5=CC[C@H]4C3(C)C)c(OC)c2)ccc1OC(=O)CCC(=O)O[C@@H]1CC[C@]2(C)[C@H]3CC[C@H]4[C@@](C)(CC[C@H]5C(C)(C)[C@H](OC)CC[C@@]54C)CC3=CC[C@H]2C1(C)C (stereo partly drawn)	462	60	–
CC1(C)CC[C@]2(C(=O)O)CC[C@]3(C)C(=CC[C@@H]4[C@@]5(C)CC[C@H](O)C(C)(C)[C@@H]5CC[C@]43C)[C@@H]2C1 [OLEANOLIC_ACID]	449	–	–
COc1cc(/C=C/C(O)/C=C(O)/C=C/c2ccc(OC(=O)CC(=O)O[C@@H]3CC[C@]4(C)[C@H]5CC[C@H]6[C@@](C)(CC[C@H]7C(C)(C)[C@@H](OC)CC[C@@]76C)CC5=CC[C@H]4C3(C)C)c(OC)c2)ccc1O (stereo partly drawn)	358	60	–
